Results from different studies.
PIK3CA: Phosphatidylinositol 4,5-bisphosphate 3-kinase catalytic subunit alpha isoform (PIK3CA, Homo sapiens, UniProt P42336)
PIKFYVE: 1-phosphatidylinositol 3-phosphate 5-kinase (PIKFYVE, Homo sapiens, UniProt Q9Y2I7)
PTK6: Protein-tyrosine kinase 6 (PTK6, Homo sapiens, UniProt Q13882)
CELA1: Chymotrypsin-like elastase family member 1 (CELA1, Sus scrofa, UniProt P00772)

CC(C)(C)n1nc(-c2cnc3cc(OC4CC4)ccc3c2)c(C(N)=O)c1N  IC50 (Dual specificity mitogen-activated protein kinase kinase 1 (MAP2K1, Homo sapiens, UniProt Q02750); cell-free assay): 8.23 µM
N#Cc1ccc(N2CCN(S(=O)(=O)c3ccc(F)cc3)CC2)cc1NCc1ccncc1  IC50 (ATP-sensitive inward rectifier potassium channel 1 (Homo sapiens, UniProt P48048); ion flux, inhibitor): 7 µM
C[C@@H]1O[C@@H](O[C@H]2[C@H](Oc3c(-c4ccc(O)cc4)oc4cc(O)cc(O)c4c3=O)O[C@H](CO[C@@H]3O[C@H](CO)[C@@H](O)[C@H](O)[C@H]3O)[C@@H](O)[C@@H]2O)[C@H](O)[C@H](O)[C@H]1O  IC50 (Prostaglandin G/H synthase 2 (PTGS2, Ovis aries, UniProt P79208); enzyme activity, inhibitor, absorbance): 44 µM
COc1ccc([N+](=O)[O-])cc1/C=C1\SC(=S)NC1=O  IC50 (PIK3CA; enzyme activity, inhibitor, radiometric): 28 µM
CC(C)(C#Cc1ccc2[nH]c3c(c2c1)-c1nc(N)ncc1CCC3)NS(C)(=O)=O  IC50 (PIKFYVE; target engagement in cells, BRET): 1.6 µM
O=C1NC(=S)S/C1=C\c1cc([N+](=O)[O-])ccc1Cl  IC50 (PIK3CA; enzyme activity, inhibitor, radiometric): 42 µM
CCCC1CNCc2c1[nH]c(=O)c(C#N)c2N1CCC2(CC1)CC2(F)F (centres unmarked)  IC50 (High affinity cGMP-specific 3',5'-cyclic phosphodiesterase 9A (PDE9A, Homo sapiens, UniProt O76083); enzyme activity, inhibitor, radiometric): 0.069 µM
Nc1ncc(-c2nc(N3CCOCC3)nc(N3[C@@H]4CC[C@H]3COC4)n2)c(C(F)F)n1  IC50 (PIK3CA; ligand displacement, TR-FRET): 0.033 µM
O=C1NC(=S)S/C1=C\c1cc(Br)cc(Br)c1  IC50 (PIK3CA; enzyme activity, inhibitor, radiometric): > 100 µM
CN1CCN(c2ccc(Nc3ncc4cc(C#N)c(=O)n(C5CCCC5)c4n3)cc2)CC1  IC50 (PTK6; enzyme activity, inhibitor): 0.304 µM
C/C=C1\NC(=O)[C@H](C)NC(=O)[C@@H](NC(=O)[C@H](Cc2ccc(O)cc2)NC(=O)[C@@H](NC(=O)/C(C)=C/C)C(C)C)[C@@H](C)OC(=O)[C@H](CCCc2ccc(O)cc2)NC(=O)[C@@H](CCC(=O)OC)NC1=O  IC50 (CELA1; enzyme activity, inhibitor, absorbance): 2.23 µM
NC(=O)NCCC[C@@H](NS(=O)(=O)c1ccc(OCc2cc(Br)cc(Br)c2)cc1)C(=O)NO  IC50 (Disintegrin and metalloproteinase domain-containing protein 17 (ADAM17, Homo sapiens, UniProt P78536); enzyme activity, inhibitor, fluorescence): 0.0019 µM
CCCCN1/C(=C/C=C/c2sc3ccc(Br)cc3[n+]2CCCC)Sc2ccc(Br)cc21  IC50 (Protein arginine N-methyltransferase 8 (PRMT8, Homo sapiens, UniProt Q9NR22); enzyme activity, inhibitor, radiometric): 3.53 µM
COc1cc(O)c(CC=C(C)C)c2c1C(=O)CC(c1ccc(O)cc1)O2 (centres unmarked)  IC50 (Cytochrome P450 1A1 (CYP1A1, Homo sapiens, UniProt P04798); enzyme activity, inhibitor, fluorescence; 15 min, pH 7.4): 1.6 µM
CNC(=O)c1cc2c(Oc3ccc(NC(=O)C4(C(=O)Nc5ccc(F)cc5)CC4)cc3)ccnc2cc1OC  IC50 (PTK6; enzyme activity, inhibitor, radiometric): 0.025 µM
NC(=O)c1ccc[n+]([C@@H]2O[C@H](COP(=O)([O-])OP(=O)(O)OC[C@H]3O[C@@H](n4cnc5c(N)ncnc54)[C@H](O)[C@@H]3O)[C@@H](O)[C@H]2O)c1  IC50 (Protein mono-ADP-ribosyltransferase PARP11 (PARP11, Homo sapiens, UniProt Q9NR21); enzyme activity, inhibitor): 116 µM
CC(=O)C1=C(C)N(c2cccc(C(F)(F)F)c2)C(=O)N[C@@H]1c1ccc(C#N)nc1  IC50 (CELA1; enzyme activity, inhibitor): > 30 µM
Cc1ccc(C(C)C)cc1NC(=O)COC(=O)/C=C/c1ccccc1O  IC50 (CELA1; enzyme activity, inhibitor, absorbance): 13.3 µM
CCC(O)(C#Cc1ccc2[nH]c3c(c2c1)-c1nc(N)ncc1CCC3)CC  IC50 (PIKFYVE; enzyme activity, inhibitor, ADP detection): 0.0018 µM
NC(=O)[C@H](CCCN=C(N)CF)NC(=O)c1ccccc1  IC50 (Protein-arginine deiminase type-1 (PADI1, Homo sapiens, UniProt Q9ULC6); enzyme activity, inhibitor): 29.5 µM
